Laboratory results from ChEMBL document CHEMBL2177098, “Synthesis and evaluation of novel ¹⁸F labeled 2-pyridinylbenzoxazole and 2-pyridinylbenzothiazole derivatives as ligands for positron emission tomography (PET) imaging of β-amyloid plaques” (J Med Chem, 2012).
Active and inactive are the calls of the source. No cut-off for these calls is given here.

Columns and labels:
[1] = Displacement of [125I]-IMPY from amyloid beta (1 to 42) fibrils after 2 hrs by gamma-counting analysis
How it was run: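 Competition binding with aggregated Aβ1-42 fibrils and [125I]IMPY (60000−100000 cpm/100 μL) in 0.05% BSA (1 mL total); inhibitors 10⁻⁴−10^−8.5 M in ethanol. Incubated 37 °C for 2 h, then GF/B vacuum filtration with PBS (0.02 M, pH 7.4) washes and γ counting. Three repeats; IC50 converted to Ki by Cheng−Prusoff.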

[2] = organism: Mus musculus; assay: Binding affinity to amyloid beta plaques in transgenic C57BL6 mouse hippocampus expressing APP Swedish mutant/PSEN1 at 370 KBq/100 ul after 1 hr by autoradiographic analysis; type: tissue-based; details: tested as the 18F-labelled form
How it was run: (§1)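 Paraffin brain sections from 12-month-old Tg mice (C57BL6, APPswe/PSEN1) and age-matched controls, deparaffinized through xylene and graded ethanol, then PBS (0.2 M, pH 7.4) 30 min. Incubated with 18F tracer (370 KBq per 100 μL) 1 h at room temperature, washed in 40% EtOH, rinsed in water, then phosphor plate exposure 2 h. The same sections were afterwards stained with 0.125% thioflavin S in 10% EtOH for 3 min and washed in 40% EtOH.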

[3] = organism: Mus musculus; assay: Binding affinity to amyloid beta plaques in transgenic C57BL6 mouse cortex expressing APP Swedish mutant/PSEN1 at 370 KBq/100 ul after 1 hr by autoradiographic analysis; details: tested as the 18F-labelled form; how it was run: as §1
[4] = organism: Mus musculus; assay: Binding affinity to amyloid beta plaques in transgenic C57BL6 mouse cortex expressing APP Swedish mutant/PSEN1 at 370 KBq/100 ul after 1 hr by thioflavinS-staining method; details: tested as the 18F-labelled form; how it was run: as §1
[5] = organism: Mus musculus; assay: Binding affinity to amyloid beta plaques in transgenic C57BL6 mouse hippocampus expressing APP Swedish mutant/PSEN1 at 370 KBq/100 ul after 1 hr by thioflavinS-staining method; type: tissue-based; details: tested as the 18F-labelled form; how it was run: as §1

Compound | Ki [1] [nM] | Activity [2] | Activity [3] | Activity [4] | Activity [5]
CNc1ccc(-c2nc3ccc(OCCOCCF)cc3s2)cn1 | 29.7 |  |  |  | 
CN(C)c1ccc(-c2nc3cc(OCCF)ccc3o2)cn1 | 2.7 | Active | Active | Active | Active
CNc1ccc(-c2nc3cc(OCCOCCF)ccc3o2)cn1 | 102 |  |  |  | 
CN(C)c1ccc(-c2nc3cc(OCCOCCF)ccc3o2)cn1 | 7.3 |  |  |  | 
CN(C)c1ccc(-c2nc3cc(OCCOCCOCCF)ccc3o2)cn1 | 9.9 | Active | Active | Active | Active
